# Experimental data taken from ChEMBL document CHEMBL1255566, “Rigid analogues of the α2-adrenergic blocker atipamezole: small changes, big consequences” (J Med Chem, 2010).
# How the values were obtained:
# [1] = biological target: T1, Alpha-2A adrenergic receptor (Homo sapiens) (UniProt P08913); test: Antagonist activity at human adrenergic alpha2A receptor expressed in CHO cells assessed as inhibition of adrenaline-induced [35S]GTPgammaS binding after 30 mins by scintillation counting; format: functional, cell-based
# T1 sequence (whole entry): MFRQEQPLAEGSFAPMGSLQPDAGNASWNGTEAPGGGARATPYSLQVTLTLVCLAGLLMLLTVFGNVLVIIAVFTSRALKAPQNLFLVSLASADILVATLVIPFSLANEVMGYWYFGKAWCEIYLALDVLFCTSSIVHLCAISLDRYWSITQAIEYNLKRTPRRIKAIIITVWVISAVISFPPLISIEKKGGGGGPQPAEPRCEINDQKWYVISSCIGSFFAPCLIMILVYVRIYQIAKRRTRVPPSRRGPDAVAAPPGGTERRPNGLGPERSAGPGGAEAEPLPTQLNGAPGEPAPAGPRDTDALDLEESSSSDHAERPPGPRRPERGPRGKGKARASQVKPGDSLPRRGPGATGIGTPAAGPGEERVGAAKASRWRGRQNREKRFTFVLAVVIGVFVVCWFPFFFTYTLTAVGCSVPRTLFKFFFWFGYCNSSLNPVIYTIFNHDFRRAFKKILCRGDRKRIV
# Summary of the method: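 Inhibition of adrenaline-stimulated [35S]GTPγS binding in CHO cells expressing human α2A receptors. Compounds were also run alone to check for any stimulation of [35S]GTPγS binding. Antagonist potency is reported as pKB, taken as the potency that inhibits 50% of adrenaline-induced binding.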
# [2] = test system: Mus musculus; test: Antihypothermic activity in ip dosed NMRI mouse assessed as inhibition of guanabenz-induced hypothermia administered 5 mins before guanabenz challenge measured after 25 mins; format: functional
# Summary of the method: (§1)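 Mice got the compound by intraperitoneal injection or oral gavage before guanabenz challenge, and reversal of guanabenz-induced hypothermia was scored. Five animals were tested per dose. ED50 is the dose giving an inhibitory effect in 50% of guanabenz-treated animals, with 95% confidence limits.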
# [3] = biological target: T2, Alpha-1B adrenergic receptor (Homo sapiens, UniProt P35368); test: Displacement of [3H]-prazosin from human adrenergic alpha-1b receptor expressed in CHO cells after 120 mins by liquid scintillation counting; format: cell-based
# T2 sequence (P35368 whole entry): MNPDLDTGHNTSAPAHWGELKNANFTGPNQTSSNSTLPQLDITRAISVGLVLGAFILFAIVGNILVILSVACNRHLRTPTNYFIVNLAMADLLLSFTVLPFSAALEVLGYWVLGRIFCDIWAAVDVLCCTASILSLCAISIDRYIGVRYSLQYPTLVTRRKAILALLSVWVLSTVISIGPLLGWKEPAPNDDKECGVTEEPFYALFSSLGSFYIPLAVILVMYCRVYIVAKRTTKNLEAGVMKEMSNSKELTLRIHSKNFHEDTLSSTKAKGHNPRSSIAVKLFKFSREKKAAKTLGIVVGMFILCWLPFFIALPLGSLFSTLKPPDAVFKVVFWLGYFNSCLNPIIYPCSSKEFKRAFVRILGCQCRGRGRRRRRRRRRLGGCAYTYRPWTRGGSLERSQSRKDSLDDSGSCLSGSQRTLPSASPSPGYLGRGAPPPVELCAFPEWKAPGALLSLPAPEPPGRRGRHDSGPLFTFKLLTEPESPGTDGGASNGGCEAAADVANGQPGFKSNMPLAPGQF
# Summary of the method: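 Competition binding at human α1b receptors stably expressed in CHO cells. Affinity values are means ± SEM of at least two experiments, each in duplicate.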
# [4] = test system: Mus musculus; test: Antihypothermic activity in po dosed NMRI mouse assessed as inhibition of guanabenz-induced hypothermia administered 35 mins before guanabenz challenge measured after 25 mins; format: functional; summary of the method: as §1
# [5] = biological target: T3, Alpha-2C adrenergic receptor (Homo sapiens, UniProt P18825); test: Displacement of [3H]-RX821002 from human adrenergic Alpha-2C receptor expressed in rat C6 cells after 120 mins by liquid scintillation counting; format: cell-based
# T3 sequence (P18825 whole entry): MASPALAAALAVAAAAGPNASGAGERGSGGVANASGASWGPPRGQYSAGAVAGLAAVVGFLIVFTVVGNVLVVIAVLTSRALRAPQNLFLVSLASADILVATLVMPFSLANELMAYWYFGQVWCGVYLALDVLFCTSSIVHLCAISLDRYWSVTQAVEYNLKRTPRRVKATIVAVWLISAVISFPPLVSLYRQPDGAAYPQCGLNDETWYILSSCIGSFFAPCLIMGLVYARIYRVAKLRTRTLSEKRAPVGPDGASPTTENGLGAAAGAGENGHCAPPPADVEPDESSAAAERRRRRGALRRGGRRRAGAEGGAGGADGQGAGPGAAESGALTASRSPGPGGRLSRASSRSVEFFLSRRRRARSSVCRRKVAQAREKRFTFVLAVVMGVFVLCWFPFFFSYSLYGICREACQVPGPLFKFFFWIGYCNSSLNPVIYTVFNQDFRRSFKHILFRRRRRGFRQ
# [6] = biological target: T4, Alpha-2A adrenergic receptor (Homo sapiens, UniProt P08913); test: Displacement of [3H]-RX821002 from human adrenergic alpha2A receptor expressed in rat C6 cells after 120 mins by liquid scintillation counting; format: cell-based
# T4 sequence (P08913 whole entry): T1 sequence (whole entry)
# Summary of the method: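 Competition binding at human α2A receptors expressed in C6 glial cells. Affinity values are means ± SEM of at least two experiments, each in duplicate.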
# [7] = biological target: T5, Alpha-2B adrenergic receptor (Homo sapiens, UniProt P18089); test: Displacement of [3H]-RX821002 from human adrenergic alpha2B receptor expressed in rat C6 cells after 120 mins by liquid scintillation counting; format: cell-based
# T5 sequence (P18089 whole entry): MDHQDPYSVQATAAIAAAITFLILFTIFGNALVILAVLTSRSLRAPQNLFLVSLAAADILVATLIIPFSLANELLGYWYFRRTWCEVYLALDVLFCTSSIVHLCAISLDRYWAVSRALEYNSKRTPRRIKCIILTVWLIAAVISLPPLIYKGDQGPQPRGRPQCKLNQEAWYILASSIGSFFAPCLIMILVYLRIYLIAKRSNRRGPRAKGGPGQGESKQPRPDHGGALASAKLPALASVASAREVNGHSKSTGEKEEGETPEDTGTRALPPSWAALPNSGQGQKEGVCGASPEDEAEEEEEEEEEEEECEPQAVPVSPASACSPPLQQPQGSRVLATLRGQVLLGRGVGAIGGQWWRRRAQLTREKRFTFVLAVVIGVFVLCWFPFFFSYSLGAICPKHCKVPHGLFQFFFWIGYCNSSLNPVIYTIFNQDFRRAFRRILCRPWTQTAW
# [8] = test system: Mus musculus; test: Ratio of ED50 for santihypothermic activity in po dosed NMRI mouse to ED50 for antihypothermic activity in ip dosed NMRI mouse; format: functional
# Summary of the method: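 Guanabenz-induced hypothermia in mice, five animals per dose. ED50 (the dose inhibiting hypothermia in 50% of guanabenz-treated animals) was obtained after oral gavage and after intraperitoneal injection, and the ratio po/ip was then calculated.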
# [9] = test system: Rattus norvegicus; test: Cardiotoxicity in anesthetized Sprague-Dawley rat assessed as increase of diastolic pressure at 10 ug/kg, iv; format: toxicity, organism-based; conditions: in vivo, 0.01 mg/kg
# [10] = test system: Rattus norvegicus; test: Cardiotoxicity in anesthetized Sprague-Dawley rat assessed as increase of diastolic pressure at up to 0.16 ug/kg, iv; format: toxicity, organism-based; conditions: in vivo, 0.00016 mg/kg
# [11] = test system: Mus musculus; test: Increase of normetanephrine level in NMRI mouse cortex at 0.16 to 10 mg/kg, ip after 1 hr microwave irradiation; format: functional; conditions: dose mg/kg 0.16-10; route intraperitoneal
# Summary of the method: (§2)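 Single intraperitoneal dose; mice were killed by head-focused microwave irradiation 1 h later. Frontal cortex normetanephrine, an extracellular noradrenaline metabolite, was measured and expressed as increase relative to control animals, giving dose-response data across 0.16 to 10 mg/kg.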
# [12] = test system: Rattus norvegicus; test: Cardiotoxicity in pithed Sprague-Dawley rat assessed as increase of diastolic pressure at 2.5 ug/kg, iv in presence of prazosin; format: toxicity, organism-based; conditions: in vivo, 0.0025 mg/kg
# [13] = test system: Rattus norvegicus; test: Cardiotoxicity in pithed Sprague-Dawley rat assessed as increase of diastolic pressure at 2.5 ug/kg, iv in presence of rauwolscine; format: toxicity, organism-based; conditions: in vivo, 0.0025 mg/kg
# [14] = test system: Rattus norvegicus; test: Cardiotoxicity in pithed Sprague-Dawley rat assessed as increase of diastolic pressure at > 0.63 ug/kg, iv; format: toxicity, organism-based; conditions: in vivo, 0.00063 mg/kg
# [15] = test system: Mus musculus; test: Increase of normetanephrine level in ip dosed NMRI mouse cortex after 1 hr microwave irradiation; format: functional, organism-based; summary of the method: as §2
# [16] = test system: Mus musculus; test: Increase of normetanephrine level in NMRI mouse cortex at 10 mg/kg, ip after 1 hr microwave irradiation; format: functional; conditions: route intraperitoneal; summary of the method: as §2
# [17] = Mus musculus, NMRI, ip, read-out: ED50
# [18] = Mus musculus, NMRI, po, read-out: ED50
Structure (SMILES),pKb [1],Ki [3] [nM],Ki [5] [nM],Ki [6] [nM],Ki [7] [nM],"ED50 [2, 17] [mg/kg]","ED50 [4, 18] [mg/kg]",Ratio ED50 [8],ED50 [2] [mg/kg],Activity [9] [mmHg],Activity [10],ED50 [4] [mg/kg],Activity [11] [%],Activity [12],Activity [13],Activity [14],Activity [15],Activity [16] [%]
"CC1(C)C2c3ccccc3C[C@@]21c1c[nH]cn1 (single isomer, unassigned)",8.97,178,1.17,1.07,1.15,0.07,0.47,6.7,,,,,,,,,,
"C[C@]12CC1(c1c[nH]cn1)Cc1ccccc12 (single isomer, unassigned)",8.66,39.8,2.82,0.447,0.912,0.06,0.66,11,,,,,,,,,,
c1ccc2c(c1)C[C@]1(c3cnc[nH]3)C[C@H]21 (stereo in doubt; (+)-1),,3.55,0.263,0.0794,0.275,,,3.5,0.02,26,Non-toxic,0.07,3096,Toxic,Non-toxic,Toxic,,
CCC1(c2c[nH]cn2)Cc2ccccc2C1 [ATIPAMEZOLE],8.05,,,,,0.19,1.95,10.3,,,,,,,,,,258
CNCCCN1c2ccccc2CCc2ccccc21 [DESIPRAMINE],,,,,,,,,,,,,,,,,,223

# The next lines start with results.
pKb [1],Ki [3] [nM],Ki [5] [nM],Ki [6] [nM],Ki [7] [nM],Structure (SMILES),"ED50 [2, 17] [mg/kg]","ED50 [4, 18] [mg/kg]",Ratio ED50 [8],ED50 [2] [mg/kg],Activity [9] [mmHg],Activity [10],ED50 [4] [mg/kg],Activity [11] [%],Activity [12],Activity [13],Activity [14],Activity [15],Activity [16] [%]
8.36,39.8,10.2,3.31,9.77,CCO[C@H]1c2ccccc2[C@H]2C[C@]21c1c[nH]cn1 (relative stereo),0.16,0.03,0.2,,,,,,,,,,
8.91,40.7,1.26,0.513,1.62,CC[C@H]1c2ccccc2[C@H]2C[C@]21c1c[nH]cn1 (relative stereo),0.03,0.04,1.3,,,,,,,,,,
9.64,,,,,c1ccc2c(c1)C[C@]1(c3c[nH]cn3)C[C@H]21 (stereo in doubt; (+)-1),,,,,,,,,,,,Dose-dependent effect,
7.84,2090,13.8,7.24,6.76,CCC1(c2c[nH]cn2)Cc2ccc(F)cc2C1 (configuration not stated) [FIPAMEZOLE],0.47,1.87,4,,,,,,,,,,247
